Test results: ChEMBL document CHEMBL3856184, “Tyrosol and hydroxytyrosol derivatives as antitrypanosomal and antileishmanial agents” (Eur J Med Chem, 2016)

Assays:
[1] = Cytotoxicity against human MRC5 cells assessed as inhibition of cell proliferation measured after 72 hrs by MTT assay; format: toxicity, cell-based
Method in brief: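 SV-40 transformed fetal lung fibroblasts kept in DMEM with 10% hiFBS and penicillin/streptomycin at 37 °C, 5% CO₂. Cells trypsinized, seeded at 4 x 10⁴ cell/ml and exposed to increasing concentrations for 72 h at 37 °C. Viability read by colorimetric MTT. EC₅₀ taken as the concentration reducing growth by 50% versus untreated cells.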

[2] = test system: Trypanosoma brucei brucei; assay: Antitrypanosomal activity against bloodstream form of Trypanosoma brucei brucei S16 assessed as inhibition of proliferation measured after 72 hrs by alamarBlue assay; format: functional; details: S16, 72 h
Method in brief: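 Bloodstream forms cultured in HMI-9 with 10% hiFBS at 37 °C, 5% CO₂. Seeded at 1 × 10⁴ per mL with increasing compound concentrations for 72 h under the same conditions. Proliferation read by alamarBlue fluorescence, excitation 550 nm and emission 590 nm.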

[3] = Selectivity index, ratio of IC50 for human MRC5 cells to IC50 for bloodstream form of Trypanosoma brucei brucei S16; format: toxicity, cell-based; details: read-out: Ratio IC50
Leishmania donovani [4] = assay: Antileishmanial activity against Leishmania donovani MHOM/ET/67/HU3 axenic amastigotes at 20 uM after 72 hrs by resazurin-based assay relative to control; format: functional; details: MHOM/ET/67/HU3, 72 h
Method in brief: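 Axenic amastigotes grown in Schneider medium with 20% hiFBS, pH 5.4, 37 °C, 5% CO₂. 10⁶ parasites/ml exposed to a single 20 μM concentration for 72 h at 37 °C. Viability read by resazurin assay, reported as percent inhibition.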

Leishmania donovani [5] = assay: Antileishmanial activity against Leishmania donovani MON-2 MHOM/IN/1996/THAK35 amastigotes infected in mouse J774A.1 cells after 72 hrs by alamarBlue assay; format: functional, cell-based; details: MON-2 MHOM/IN/1996/THAK35, J774.A1, 72 h
[6] = test system: Trypanosoma brucei brucei; assay: Potency index, ratio of IC50 for tyrosol to IC50 for test compound against bloodstream form of Trypanosoma brucei brucei S16; format: functional
Leishmania donovani [7] = assay: Antileishmanial activity against Leishmania donovani MHOM/ET/67/HU3 intracellular amastigotes infected in human THP1 cells after 72 hrs by luciferase coupled luminescence assay; format: functional, cell-based; details: MHOM/ET/67/HU3, THP-1, 72 h
Method in brief: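 Luciferase-expressing parasite line. THP-1 cells differentiated with 20 ng/mL PMA for 48 h, then 24 h in fresh medium, seeded at 3x10⁴ macrophages/well and infected with late-stage promastigotes at a macrophage:parasite ratio of 1:10. Infected cultures exposed to a range of concentrations in RPMI 1640 with 10% hiFBS at 37 °C, 5% CO₂ for 72 h, then lysed. Luminescence read as intracellular parasite growth.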

[8] = test system: Trypanosoma brucei brucei; assay: Potency index, ratio of IC50 for hydroxytyrosol to IC50 for test compound against bloodstream form of Trypanosoma brucei brucei S16; format: functional
[9] = Selectivity index, ratio of IC50 for human MRC5 cells to IC50 for intracellular amastigotes of Leishmania donovani MHOM/ET/67/HU3 infected in human THP1 cells; format: toxicity, cell-based; details: read-out: Ratio IC50
[10] = test system: Trypanosoma brucei rhodesiense; assay: Antitrypanosomal activity against Trypanosoma brucei rhodesiense; format: functional
Leishmania donovani [11] = assay: Potency index, ratio of IC50 for tyrosol to IC50 for test compound against intracellular amastigotes of Leishmania donovani MHOM/ET/67/HU3 infected in human THP1 cells; format: functional, THP-1
Leishmania major = assay: Leishmanicidal activity against Leishmania major MHOM/TN/95/GLC94 promastigotes after 24 hrs by MTT assay; format: functional; details: MHOM/TN/95/GLC94, 24 h
Leishmania infantum = assay: Leishmanicidal activity against Leishmania infantum MHOM/TN/94/LV50 promastigotes after 24 hrs by MTT assay; format: functional; details: MHOM/TN/94/LV50, 24 h

SMILES | IC50 [2] [µM] | IC50 (Leishmania donovani [7]) [µM] | IC50 [10] [µM] | IC50 at 72 h [1] [µM] | selectivity ratio [3] | inhibition at 20 µM (Leishmania donovani [4]) [%] | IC50 (Leishmania donovani [5]) [µM] | Ratio IC50 [6] | Ratio IC50 [8] | selectivity ratio [9] | Ratio IC50 (Leishmania donovani [11]) | IC50 (Leishmania major) [µM] | IC50 (Leishmania infantum) [µM]
OCCc1ccc(O)c(O)c1 [HYDROXYTYROSOL] | 47.5 | – | – | > 50 | > 1 | 0 | 393 | – | – | – | – | – | –
C[C@@H]1[C@H](O)[C@@H](C)/C=C/C=C/C=C/C=C/C=C/C=C/C=C/[C@H](O[C@@H]2O[C@H](C)[C@@H](O)[C@H](N)[C@@H]2O)C[C@@H]2O[C@](O)(C[C@@H](O)C[C@@H](O)[C@H](O)CC[C@@H](O)C[C@@H](O)CC(=O)O[C@H]1C)C[C@H](O)[C@H]2C(=O)O [AMPHOTERICIN B] | – | 0.1 | – | – | – | – | – | – | – | – | – | – | –
CCCCCCCCCCCC(=O)OCCc1ccc2c(c1)OCO2 | > 10 | – | – | > 50 | > 5 | – | – | – | >5 | – | – | – | –
CC(=O)OCCc1ccc(O)cc1 | 79.4 | – | – | 114 | 1.4 | 28 | – | 0.13 | – | – | – | – | –
CCCCCCCCCC(=O)NCCc1ccc(O)c(O)c1 | > 10 | – | – | > 50 | > 5 | – | – | – | 5 | – | – | – | –
O=C(O)[C@H]1O[C@@H](Oc2ccc(CCO)cc2)[C@H](O)[C@@H](O)[C@@H]1O | 61.5 | – | – | 110 | 1.8 | 36 | – | 0.17 | – | – | – | – | –
CCCCCCCCCCOCCc1ccc(OCc2ccc(OC)cc2)c(OCc2ccc(OC)cc2)c1 | > 10 | – | – | > 50 | > 5 | – | – | – | >5 | – | – | – | –
CCCCCCCCCCCCSCCc1ccc(OCc2ccccc2)c(OCc2ccccc2)c1 | > 10 | – | – | > 50 | > 5 | – | – | – | 5 | – | – | – | –
CCCCCCCCCCCCSCCc1ccc(OCc2ccc(OC)cc2)c(OCc2ccc(OC)cc2)c1 | > 10 | – | – | > 50 | > 5 | – | – | – | 5 | – | – | – | –
OCCc1ccc(O)cc1 [TYROSOL] | > 10 | > 10 | > 15 | > 500 | > 5 | 50 | – | – | – | 5 | – | – | –
CCCCCCCC(=O)OCCc1ccc(O)cc1 | 56.8 | > 10 | – | 133 | 2.3 | 46 | – | 0.22 | – | 13.3 | 1 | – | –
NCCc1ccc(O)c(O)c1 [DOPAMINE] | > 10 | – | – | 68.9 | 7 | – | – | – | 5 | – | – | – | –
CCCCCC(=O)OCCc1ccc(O)cc1 | 59.1 | > 10 | – | 166 | 2.8 | 44 | – | 0.16 | – | 16.6 | 1 | – | –
CCCCCCCCCC(=O)OCCc1ccc2c(c1)OCO2 | > 10 | – | – | > 50 | > 5 | – | – | – | >5 | – | – | – | –
CCCCCCCCCCOCCc1ccc(OCc2ccccc2)c(OCc2ccccc2)c1 | > 10 | – | – | > 50 | > 5 | – | – | – | >5 | – | – | – | –
CCCCCCCCCC(=O)OCCc1ccc(O)cc1 | 81.4 | – | – | 172 | 2.1 | 34 | – | 0.16 | – | – | – | 65 | 132
CC(=O)OCCc1ccc(O)c(O)c1 | 43.4 | > 10 | – | > 50 | > 1 | 48 | – | – | 1 | – | – | – | –

The next lines start with results.

IC50 [2] [µM] | IC50 (Leishmania donovani [7]) [µM] | IC50 [10] [µM] | SMILES | IC50 at 72 h [1] [µM] | selectivity ratio [3] | inhibition at 20 µM (Leishmania donovani [4]) [%] | IC50 (Leishmania donovani [5]) [µM] | Ratio IC50 [6] | Ratio IC50 [8] | selectivity ratio [9] | Ratio IC50 (Leishmania donovani [11]) | IC50 (Leishmania major) [µM] | IC50 (Leishmania infantum) [µM]
16.2 | – | – | CCCCCCCCCCCC(=O)OCCc1ccc(O)cc1 | 67.2 | 4.1 | 32 | – | 0.52 | – | – | – | – | –
2.43 | > 10 | – | CCCCCCCCCCCCCCCC(=O)OCCc1ccc(O)c(O)c1 [HYDROXYTYROSOL PALMITATE] | > 50 | > 21 | 52 | – | – | 20 | – | – | – | –
9.4 | > 10 | – | CCCC(=O)OCCc1ccc(O)c(O)c1 [HYDROXYTYROSOL BUTANOATE] | 71.5 | 8 | 48 | – | – | 5 | 7.1 | – | – | –
0.77 | – | – | CCCCCCCCCCCCNC(=S)NCCc1ccc(O)c(O)c1 | 2.96 | 4 | – | – | – | 62 | – | – | – | –
8.74 | – | – | CCCCCCCCCCCC(=O)NCCc1ccc(O)c(O)c1 | > 50 | > 5 | – | – | – | 5 | – | – | – | –
0.63 | – | – | CCCCCCCCCCCCOCCc1ccc(O)c(O)c1 | 13.2 | 21 | – | – | – | 75 | – | – | – | –
9.87 | – | – | Oc1ccc(CCN=C=S)cc1O | 21.1 | 2 | – | – | – | 5 | – | – | – | –
0.6 | 8.44 | – | CCCCCCCCCC(=O)OCCc1ccc(O)c(O)c1 [HYDROXYTYROSOL DECANOATE] | 71.1 | 118 | 54 | – | – | 79 | 8.4 | – | – | –
9.6 | > 10 | – | CCCCCCCC(=O)OCCc1ccc(O)c(O)c1 | 104 | 11 | 45 | – | – | 5 | 10.3 | – | – | –
1.29 | – | – | CCCCCCCCCCOCCc1ccc(O)c(O)c1 | > 50 | > 38 | – | – | – | 37 | – | – | – | –
41.6 | – | – | O=S(=O)([O-])Oc1ccc(CCO)cc1.[K+] | 106 | 2.6 | 36 | – | 0.16 | – | – | – | – | –
2.29 | > 10 | – | CCCCCCCCCCCCCC(=O)OCCc1ccc(O)c(O)c1 | > 50 | > 22 | 53 | – | – | 21 | – | – | – | –
0.038 | – | – | Cc1ccc(C(=O)Nc2ccc(S(=O)(=O)O)c3cc(S(=O)(=O)O)cc(S(=O)(=O)O)c23)cc1NC(=O)c1cccc(NC(=O)Nc2cccc(C(=O)Nc3cc(C(=O)Nc4ccc(S(=O)(=O)O)c5cc(S(=O)(=O)O)cc(S(=O)(=O)O)c45)ccc3C)c2)c1 [SURAMIN] | – | – | – | – | – | – | – | – | – | –
0.74 | – | – | CCCCCCCCCCNC(=S)NCCc1ccc(O)c(O)c1 | 24.8 | 33 | – | – | – | 64 | – | – | – | –
0.36 | > 10 | – | CCCCCCCCCCCC(=O)OCCc1ccc(O)c(O)c1 | 38.1 | 101 to 106 | 56 | – | – | 132 | – | – | – | –
